Assay results published in ChEMBL document CHEMBL4229498 (Bioorg Med Chem, 2018).
pEC50, pKi: −log10 of the molar value.

Legend:
Cannabinoid receptor 2 = Cannabinoid receptor 2 (Homo sapiens, UniProt P34972); assay: Displacement of [3H]-CP55940 from human CB2 receptor expressed in CHO cell membranes after 1 hr by liquid scintillation spectrometry
Cannabinoid receptor 1 [1] = target: T1, Cannabinoid receptor 1 (Homo sapiens, UniProt P21554); assay: Displacement of [3H]-CP55940 from human CB1 receptor expressed in CHO cell membranes after 1 hr by liquid scintillation spectrometry
[2] = Drug transport across apical to basolateral side in MDCK cells expressing MDR1 at 10 uM after 1 hr by mass spectrometer; assay type: ADME, cell-based, Canis lupus familiaris; details: dog
Procedure, shortened: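 MDCK-mdr1 cells (human MDR1-transfected) were grown 4 days to confluence on Transwell-type filters in DMEM/F12 with 10% FBS and antibiotics. Compound was added apically at 10 µM in HBSS with 25 mM D-glucose, HEPES-buffered to pH 7.4, and incubated 1 h at 37 °C. Apical and basal samples were collected, and results are given as % transported apical to basal.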

Cannabinoid receptor 1 [3] = target: T1, Cannabinoid receptor 1; details: HEK293
[4] = Tmax in C57BL6 mouse plasma at […], po administered in cassette format; assay type: ADME, organism-based
[5] = Cmax in C57BL6 mouse plasma at […], po administered in cassette format; assay type: ADME, organism-based; parameters: dose 2.5 mg/kg, route oral
[6] = Ratio of drug level in brain to plasma in C57BL6 mouse at […], po administered in cassette format; assay type: ADME, organism-based
[7] = Half life in C57BL6 mouse at […], po administered in cassette format; assay type: ADME, organism-based; details: in vivo
Cannabinoid receptor 1 [8] = target: T1, Cannabinoid receptor 1; assay type: functional, cell-based, HEK293

T1 sequence (P21554 whole entry): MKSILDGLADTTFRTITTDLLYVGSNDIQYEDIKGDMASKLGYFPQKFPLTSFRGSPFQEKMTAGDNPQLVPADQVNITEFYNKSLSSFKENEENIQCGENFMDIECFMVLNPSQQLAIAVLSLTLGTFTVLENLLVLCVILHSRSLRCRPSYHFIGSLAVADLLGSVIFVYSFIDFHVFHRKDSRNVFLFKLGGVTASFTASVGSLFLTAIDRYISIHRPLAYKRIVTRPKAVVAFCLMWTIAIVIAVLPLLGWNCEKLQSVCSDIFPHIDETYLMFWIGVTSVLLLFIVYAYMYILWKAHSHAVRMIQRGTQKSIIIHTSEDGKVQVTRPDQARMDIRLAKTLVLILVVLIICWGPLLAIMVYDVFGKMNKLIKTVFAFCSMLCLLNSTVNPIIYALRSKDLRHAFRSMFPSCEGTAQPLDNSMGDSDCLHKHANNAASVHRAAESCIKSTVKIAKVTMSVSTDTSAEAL
Sequence of Cannabinoid receptor 2 (P34972 whole entry): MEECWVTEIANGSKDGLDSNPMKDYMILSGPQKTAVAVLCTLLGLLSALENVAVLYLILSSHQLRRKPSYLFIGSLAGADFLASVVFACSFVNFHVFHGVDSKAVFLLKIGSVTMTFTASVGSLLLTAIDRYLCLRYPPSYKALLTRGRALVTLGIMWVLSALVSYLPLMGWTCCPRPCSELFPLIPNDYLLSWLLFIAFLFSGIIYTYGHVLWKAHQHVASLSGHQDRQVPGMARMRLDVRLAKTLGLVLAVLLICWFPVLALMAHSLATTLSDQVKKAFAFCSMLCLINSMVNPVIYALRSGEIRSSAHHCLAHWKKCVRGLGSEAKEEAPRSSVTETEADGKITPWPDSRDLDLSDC

SMILES	pKi (Cannabinoid receptor 2)	pKi (Cannabinoid receptor 1 [1])	Drug transport [2] [%]	further results
O=C(OC1CCC1)N1CCN(c2ncnc3c2nc(-c2ccccc2Cl)n3-c2ccc(Cl)cc2)CC1	5.47	8.52	–	–
O=S(=O)(CCC(F)(F)F)N1CCN(c2ncnc3c2nc(-c2ccccc2Cl)n3-c2ccc(Cl)cc2)CC1	6.30	8.92	–	–
O=C(Nc1ccc(F)cc1F)N1CCN(c2ncnc3c2nc(-c2ccccc2Cl)n3-c2ccc(Cl)cc2)CC1	–	8.30	1.4	–
O=C(Nc1ccc(F)cc1)N1CCN(c2ncnc3c2nc(-c2ccccc2Cl)n3-c2ccc(Cl)cc2)CC1	–	–	0	–
CC(C)(C)OC(=O)N1CCN(c2ncnc3c2nc(-c2ccccc2Cl)n3-c2ccc(Cl)cc2)CC1	5.47	8.30	3	–
CCCCC(=O)N1CCN(c2ncnc3c2nc(-c2ccccc2Cl)n3-c2ccc(Cl)cc2)CC1	–	8.22	0	–
CS(=O)(=O)N1CCN(c2ncnc3c2nc(-c2ccccc2Cl)n3-c2ccc(Cl)cc2)CC1	5.77	7.62	14	–
O=C(C1COc2ccccc2O1)N1CCN(c2ncnc3c2nc(-c2ccccc2Cl)n3-c2ccc(Cl)cc2)CC1 (stereo not given)	–	8.30	0	–
O=C(CC1CCOC1)N1CCN(c2ncnc3c2nc(-c2ccccc2Cl)n3-c2ccc(Cl)cc2)CC1 (stereo not given)	5.52	8.10	–	–
O=C(C1CCSCC1)N1CCN(c2ncnc3c2nc(-c2ccccc2Cl)n3-c2ccc(Cl)cc2)CC1	6.28	–	–	–
CC(C(=O)N1CCN(c2ncnc3c2nc(-c2ccccc2Cl)n3-c2ccc(Cl)cc2)CC1)c1ccccc1 (stereo not given)	6.25	8.52	–	–
O=S(=O)(CC1CCOCC1)N1CCN(c2ncnc3c2nc(-c2ccccc2Cl)n3-c2ccc(Cl)cc2)CC1	5.52	8.52	9	–
CC(C)(C)CC(=O)N1CCN(c2ncnc3c2nc(-c2ccccc2Cl)n3-c2ccc(Cl)cc2)CC1	5.30	8.70	–	–
CC(C)S(=O)(=O)N1CCN(c2ncnc3c2nc(-c2ccccc2Cl)n3-c2ccc(Cl)cc2)CC1	–	–	11	–
O=C(CN1CCCCC1)N1CCN(c2ncnc3c2nc(-c2ccccc2Cl)n3-c2ccc(Cl)cc2)CC1	5.30	7.68	5	–
O=C(Nc1ccc(F)c(F)c1)N1CCN(c2ncnc3c2nc(-c2ccccc2Cl)n3-c2ccc(Cl)cc2)CC1	–	–	0	–
O=C(Nc1ccccc1F)N1CCN(c2ncnc3c2nc(-c2ccccc2Cl)n3-c2ccc(Cl)cc2)CC1	–	–	5	–

SMILES	pKi (Cannabinoid receptor 2)	pKi (Cannabinoid receptor 1 [1])	Drug transport [2] [%]	further results
O=C(N1CCCC1)N1CCN(c2ncnc3c2nc(-c2ccccc2Cl)n3-c2ccc(Cl)cc2)CC1	–	7.89	–	–
CCCCS(=O)(=O)N1CCN(c2ncnc3c2nc(-c2ccccc2Cl)n3-c2ccc(Cl)cc2)CC1	–	–	5	–
O=S(=O)(C1CC1)N1CCN(c2ncnc3c2nc(-c2ccccc2Cl)n3-c2ccc(Cl)cc2)CC1	–	8.30	4	–
CCCS(=O)(=O)N1CCN(c2ncnc3c2nc(-c2ccccc2Cl)n3-c2ccc(Cl)cc2)CC1	–	–	6	–
O=C(Nc1ccccc1)N1CCN(c2ncnc3c2nc(-c2ccccc2Cl)n3-c2ccc(Cl)cc2)CC1	–	–	1	–
O=C(OCC1CCC1)N1CCN(c2ncnc3c2nc(-c2ccccc2Cl)n3-c2ccc(Cl)cc2)CC1	5.34	8.52	0	Ke (Cannabinoid receptor 1 [3]): 12 nM
O=C(N1CCN(c2ncnc3c2nc(-c2ccccc2Cl)n3-c2ccc(Cl)cc2)CC1)C(F)(F)F	6.89	–	–	–
CC(C)CS(=O)(=O)N1CCN(c2ncnc3c2nc(-c2ccccc2Cl)n3-c2ccc(Cl)cc2)CC1	5.55	–	0	–
O=C(NC1CCCC1)N1CCN(c2ncnc3c2nc(-c2ccccc2Cl)n3-c2ccc(Cl)cc2)CC1	–	–	3	–
CCOCC(=O)N1CCN(c2ncnc3c2nc(-c2ccccc2Cl)n3-c2ccc(Cl)cc2)CC1	< 5.00	7.96	–	–
O=C(CC1CCCC1)N1CCN(c2ncnc3c2nc(-c2ccccc2Cl)n3-c2ccc(Cl)cc2)CC1	< 5.00	9.40	–	–
O=C(Nc1ccc(OC(F)F)nc1)N1CCN(c2ncnc3c2nc(-c2ccccc2Cl)n3-c2ccc(Cl)cc2)CC1	< 5.00	–	1.1	Tmax [4]: 4 h; Cmax [5]: 500 ng/mL; BPR [6]: 0.18; half-life [7]: 6.1 h; pEC50 (Cannabinoid receptor 1 [8]): 6.23
O=C(NS(=O)(=O)c1ccccc1F)N1CCN(c2ncnc3c2nc(-c2ccccc2Cl)n3-c2ccc(Cl)cc2)CC1	–	6.60	–	–
O=C(Nc1ccccn1)N1CCN(c2ncnc3c2nc(-c2ccccc2Cl)n3-c2ccc(Cl)cc2)CC1	–	–	1.2	–
CCS(=O)(=O)N1CCN(c2ncnc3c2nc(-c2ccccc2Cl)n3-c2ccc(Cl)cc2)CC1	–	8.52	18	–
O=S(=O)(CC1CCCCC1)N1CCN(c2ncnc3c2nc(-c2ccccc2Cl)n3-c2ccc(Cl)cc2)CC1	7.04	8.77	–	–
N=C(Nc1ccc(F)cc1)N1CCN(c2ncnc3c2nc(-c2ccccc2Cl)n3-c2ccc(Cl)cc2)CC1	–	–	0.4	–
